Columns and labels:
[1] = target: Translocator protein (Mus musculus) (UniProt P50637); test: Inhibition of TSPO in mouse HT22 cells assessed as protection against amyloid beta (1 to 42)-induced mitochondrial membrane potential loss by measuring recovery of mitochondrial membrane potential at 5 uM preincubated for 10 mins followed by amyloid beta (1 to 42) addition measured every 1 hr for 3 hrs by JC1 staining based fluorescence assay relative to control; assay type: cell-based; set-up: scale not given: the % may be the effect or the level left; details: HT-22
Sequence of Translocator protein (Mus musculus) (P50637 whole entry, looked up): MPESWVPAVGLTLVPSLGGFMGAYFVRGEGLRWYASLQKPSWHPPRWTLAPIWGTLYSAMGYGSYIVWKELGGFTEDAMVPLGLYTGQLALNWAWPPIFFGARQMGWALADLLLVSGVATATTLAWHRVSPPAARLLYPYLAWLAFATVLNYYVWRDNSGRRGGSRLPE
Method in brief: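 HT22 cells at 30,000 per well were loaded with 7.5 µM JC-1 in phenol red-free Opti-MEM for 1 h 15 min at 37 °C, then washed. Cells were treated with compound (5 µM) and Aβ1-42 (5 µM); vehicle wells received DMSO. Green (485/535) and red (560/595) fluorescence were read hourly for 3 h. Recovery was normalised between Aβ-damaged (0%) and normal (100%) ratio.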

[2] = target: Translocator protein (Mus musculus) (UniProt P50637); test: Inhibition of TSPO in mouse HT22 cells assessed as protection against amyloid beta (1 to 42)-induced mitochondrial membrane potential loss by measuring recovery of ATP production at 5 uM preincubated for 10 mins followed by amyloid beta (1 to 42) addition measured after 7 hrs by luciferase reporter gene assay relative to control; assay type: cell-based; set-up: scale not given: the % may be the effect or the level left; details: HT-22
Method in brief: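 HT22 cells at 7000 per well were given compound (5 µM) for 10 min at 37 °C, then Aβ1-42 (5 µM) or DMSO vehicle, and incubated 7 h. Cells were washed, lysed in 1% Triton X-100, and protein-equalised by BCA. ATP was measured by luciferin/luciferase luminescence and normalised to vehicle.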

[3] = Cytotoxicity against mouse HT22 cells assessed as cell viability at 5 uM after 24 hrs by MTT assay relative to control; assay type: toxicity, HT-22; details: read-out: Activity
Method in brief: (§1)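 MTT was added for 2 h, then solubilising solution (10% Triton X-100 in isopropanol with 0.1 M HCl) for 2 h more. Absorbance read at 560 nm; % inhibition normalised to vehicle, and viability taken from compound-only wells.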

[4] = target: Translocator protein (Mus musculus) (UniProt P50637); test: Inhibition of TSPO in mouse HT22 cells assessed as inhibition of amyloid beta (1 to 42)-induced toxicity at 5 uM after 24 hrs by MTT assay relative to control; assay type: cell-based; details: HT-22
Method in brief: as §1, with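 “HT22 cells at 5000 per well were treated with compound (5 µM), with or without Aβ1-42 (5 µM), for 24 h at 37 °C. MTT” for “MTT”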

[5] = target: Translocator protein (Mus musculus) (UniProt P50637); test: Inhibition of TSPO in mouse HT22 cells assessed as inhibition of amyloid beta (1 to 42)-induced ROS generation at 5 uM after 6 hrs by DCFDA staining based fluorescence assay relative to control; assay type: cell-based; details: HT-22

Compound | Activity [1] [%] | further results
CN1CCC(NC(=O)c2ccc(Cn3c(Cc4c(Cl)cccc4Cl)nc4ccccc43)cc2)CC1 | 81 | Activity [2]: 8%; viability at 24 h, 5 µM [3]: 94%
O=C(NCCCc1ccco1)c1ccc(Cn2c(SCc3ccc(F)cc3)nc3ncccc32)cc1 | 52 | –
CCN(CC)CCCNC(=O)c1ccc(Cn2c(SCc3ccc(F)cc3)nc3ncccc32)cc1 | 38 | –
O=C(NCCN1CCCCC1)c1ccc(Cn2c(SCc3ccc(F)cc3)nc3ncccc32)cc1 | 45 | –
Cc1ccc(C(C)C)cc1NC(=O)Cn1c(-c2cc(Cl)ccc2Cl)nc2cc(Cl)ccc21 | 60 | Activity [2]: 3%; viability at 24 h, 5 µM [3]: 78%
Cc1ccc(C(C)C)cc1NC(=O)Cn1c(-c2ccccc2)nc2ccccc21 | 63 | Activity [2]: 19%; viability at 24 h, 5 µM [3]: 67%
Cc1c(Cl)cccc1NC(=O)Cn1c(SCc2ccccc2F)nc2ccncc21 | 30 | –
CCN1CCCC1CNC(=O)c1ccc(Cn2c(CC(=O)Nc3cc(C(C)C)ccc3C)nc3ccccc32)cc1 (stereo unspecified) | 68 | –
C=CCN(C(=O)Cn1c(SCc2ccc(F)cc2)nc2ccncc21)c1ccccc1 | -1 | –
CCCN(CCC)C(=O)Cn1c(SCc2cccc(Cl)c2)nc2ccncc21 | 34 | –
O=C(NCCCc1cccs1)c1ccc(Cn2c(SCc3ccc(F)cc3)nc3ncccc32)cc1 | 46 | –
CCCSCCCNC(=O)c1ccc(CSc2nc3ncccc3n2Cc2cccc(C)c2)cc1 | 58 | –
Cc1ccc(C(C)C)c(OC[C@H](O)Cn2c(Cc3ccccc3)nc3ccccc32)c1 | 53 | –
O=C(NCCCN1CCCC1)c1ccc(Cn2c(Cc3c(Cl)cccc3Cl)nc3ccccc32)cc1 | 79 | Activity [2]: 31%; viability at 24 h, 5 µM [3]: 100 to 101%; inhibition [4]: 12%; inhibition [5]: 15%
COc1ccc(NC(=O)Cn2c(SCc3cc(C)ccc3C)nc3ccncc32)c(OC)c1OC | 43 | –
Cc1ccc(C(C)C)cc1NC(=O)Cc1nc2ccccc2n1Cc1ccc(C(=O)NCCCN2CCCCC2)cc1 | 80 | Activity [2]: 23%; viability at 24 h, 5 µM [3]: 100%
COc1ccc(OC)c(-c2nc3ccccc3n2CC(=O)Nc2cc(Oc3ccc(-c4ccccc4)cc3)ccc2F)c1 | 0 | –

Compound | Activity [1] [%] | further results
O=C(NCCCN1CCOCC1)c1ccc(Cn2c(Cc3c(Cl)cccc3Cl)nc3ccccc32)cc1 | 76 | Activity [2]: 1%; viability at 24 h, 5 µM [3]: 98%
Cc1ccc(Cn2c(SCc3ccc(F)cc3)nc3ncccc32)cc1 | 15 | –
O=C(NCCN1CCOCC1)c1ccc(Cn2c(SCc3ccc(F)cc3)nc3ncccc32)cc1 | 47 | –
CCN1CCCC1CNC(=O)c1ccc(Cn2c(SCc3ccc(F)cc3)nc3ncccc32)cc1 (stereo unspecified) | 61 | –
CCCN(CCC)C(=O)Cn1c(SCc2ccc(F)cc2)nc2ccccc21 | 57 | Activity [2]: 20%
O=C(c1ccc(CSc2nc3ncccc3n2Cc2ccc(F)cc2)cc1)N1CCCCC1 | 37 | –
O=C(CCn1c(-c2ccc(Cl)cc2)nc2ccccc21)Nc1ccccc1F | 65 | –
O=C(Cn1c(Cc2ccccc2)nc2ccccc21)Nc1cc(Oc2ccc(-c3ccccc3)cc2)ccc1F | 0 | –
CC[C@@H](C(=O)Nc1ccccc1OC)n1c(SCc2ccc(C)cc2)nc2ccncc21 | 43 | –
CCCSCCNC(=O)c1ccc(Cn2c(SCc3ccccc3)nc3ncccc32)cc1 | 23 | –
COc1ccc(NC(=O)Cn2c(SCc3ccc(C)cc3)nc3ccncc32)c(OC)c1OC | 27 | –
O=C(NCCN1CCCCC1)c1ccc(Cn2c(Cc3c(Cl)cccc3Cl)nc3ccccc32)cc1 | 89 | Activity [2]: 4%; viability at 24 h, 5 µM [3]: 87%
CCC1CCCCN1C(=O)Cn1c(SCc2cccc(C(F)(F)F)c2)nc2ncccc21 (stereo unspecified) | 25 | –
O=C(Cn1c(SCc2ccc(F)cc2)nc2ncccc21)Nc1ccc2c(c1)OCO2 | -7 | –
COc1ccc(CC(=O)Cn2c(SCc3ccc(F)cc3)nc3ccncc32)c(OC)c1 | 34 | –
CN1CCN(CCCNC(=O)c2ccc(Cn3c(Cc4c(Cl)cccc4Cl)nc4ccccc43)cc2)CC1 | 86 | –
Cc1ccc(C(C)C)cc1NC(=O)Cc1nc2ccccc2n1Cc1ccc(C(=O)NCCCN(C)C)cc1 | 68 | Activity [2]: 14%; viability at 24 h, 5 µM [3]: 97%

The next lines start with results.

Activity [1] [%] | Compound | further results
91 | Cc1ccc(C(C)C)cc1NC(=O)Cn1c(-c2cc(Cl)ccc2Cl)nc2ccccc21 | Activity [2]: 0%; viability at 24 h, 5 µM [3]: 93%
57 | Cc1ccc(C(C)C)cc1NC(=O)Cn1c(Cc2ccc(Cl)c(Cl)c2)nc2ccccc21 | –
86 | CC(C)(C)c1cc(NC(=O)Cn2c(-c3ccccc3)nc3ccccc32)cc(C(C)(C)C)c1 | Activity [2]: 4%; viability at 24 h, 5 µM [3]: 71%
24 | Cc1ccc(C(C)C)cc1NC(=O)Cn1c(Cc2ccccc2)nc2ccccc21 | –
65 | Cc1cccc(C(C)(C)C)c1NC(=O)Cn1c(-c2ccccc2)nc2ccccc21 | Activity [2]: 55%; viability at 24 h, 5 µM [3]: 65 to 95%; inhibition [4]: 16%; inhibition [5]: 0%
38 | Cc1cccc(C(C)(C)C)c1NC(=O)Cn1c(Cc2ccccc2)nc2ccccc21 | –
69 | O=C(Cn1c(-c2ccccc2)nc2ccccc21)Nc1cc(Cl)cc(Cl)c1 | –
68 | COc1ccc(OC)c(Cc2nc3ccccc3n2CC(=O)Nc2cc(Cl)cc(Cl)c2)c1 | Activity [2]: 94%; viability at 24 h, 5 µM [3]: 81 to 82%; inhibition [4]: 12%; inhibition [5]: 0%
73 | CN(C)C(=O)c1ccc(Cn2c(Cc3c(Cl)cccc3Cl)nc3ccccc32)cc1 | –
29 | CC(C)(C)c1cc(NC(=O)Cn2c(Cc3ccccc3)nc3ccccc32)cc(C(C)(C)C)c1 | –
42 | CC(C)(C)c1cc(NC(=O)Cn2c(Cc3ccc(Cl)c(Cl)c3)nc3ccccc32)cc(C(C)(C)C)c1 | –
77 | O=C(Cn1c(-c2cc(Cl)ccc2Cl)nc2cc(Cl)ccc21)Nc1cc(Cl)cc(Cl)c1 | –
18 | O=C(Cn1c(-c2cc(Cl)ccc2Cl)nc2ccc(Cl)cc21)Nc1cc(Cl)cc(Cl)c1 | –
81 | COc1ccc(OC)c(Cc2nc3ccccc3n2CC(=O)Nc2cc(C(C)C)ccc2C)c1 | Activity [2]: 0%; viability at 24 h, 5 µM [3]: 96%
41 | COc1ccc(OC)c(-c2nc3ccccc3n2CC(=O)Nc2cc(C(C)C)ccc2C)c1 | –
41 | Cc1cccc(C(C)(C)C)c1NC(=O)Cn1c(-c2cc(Cl)ccc2Cl)nc2ccccc21 | –
91 | O=C(Cn1c(-c2cc(Cl)ccc2Cl)nc2ccccc21)Nc1cc(Cl)cc(Cl)c1 | Activity [2]: 0%; viability at 24 h, 5 µM [3]: 107%
